Source: PubChem BioAssay (The Scripps Research Institute Molecular Screening Center)
PLC-beta3 inh – human PLC-beta3 inhibitors, primary screen, biochemical, fluorescence | 1-phosphatidylinositol 4,5-bisphosphate phosphodiesterase beta-3 (Homo sapiens), Q01970 | Purified PLC-beta3, fluorogenic substrate | inhibition, % at 12.2 µM | 370,000 tested, 0.18% active; in the data active = inhibition above about 11%;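 also: 0% = median of compound wells on plate and 100% = full blocker control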
HGIII-sPLA2 inh – human group III sPLA2 inhibitors, primary screen, biochemical, QFRET, BODIPY PC-A2 liposome substrate; 370,000 tested, 0.56% active; Group 3 secretory phospholipase A2 (Homo sapiens), Q9NZ20; QFRET BODIPY PC-A2 liposome hydrolysis, fluorescence; inhibition, % at 12.2 µM;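 active = inhibition above mean plus 3 SD of compounds lying within the high and low control bounds, cut at about 19% in these data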;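 also: 0% = median of test compound wells and 100% = no enzyme DMSO wells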
Target sequence (Q9NZ20 whole entry, looked up): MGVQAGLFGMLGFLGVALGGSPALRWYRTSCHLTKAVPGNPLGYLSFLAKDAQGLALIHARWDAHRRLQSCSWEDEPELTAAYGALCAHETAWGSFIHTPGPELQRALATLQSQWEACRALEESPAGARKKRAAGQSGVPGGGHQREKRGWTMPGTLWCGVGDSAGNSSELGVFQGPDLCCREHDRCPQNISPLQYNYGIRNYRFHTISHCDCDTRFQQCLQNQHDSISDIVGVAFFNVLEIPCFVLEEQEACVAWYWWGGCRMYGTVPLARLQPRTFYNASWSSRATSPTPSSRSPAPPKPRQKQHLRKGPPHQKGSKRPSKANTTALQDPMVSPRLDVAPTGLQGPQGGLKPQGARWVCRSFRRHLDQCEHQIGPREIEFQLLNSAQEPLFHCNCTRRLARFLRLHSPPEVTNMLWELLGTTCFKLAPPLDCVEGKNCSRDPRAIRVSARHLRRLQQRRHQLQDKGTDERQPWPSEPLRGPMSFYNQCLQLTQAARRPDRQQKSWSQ
DAGLB inh – DAGLB lipase inhibitors, primary screen, biochemical, fluorescence, HTS; Diacylglycerol lipase-beta (Homo sapiens), Q8NCG7; HEK293T DAGLB membrane lysate, EnzChek fluorogenic substrate; inhibition, % at 5.17 µM; 340,000 tested, 0.059% active; AID 504411, 2011; in the data active = inhibition above about 34%;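 also: 0% = enzyme with vehicle and 100% = wells lacking enzyme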
TbMetRS inhib – T. brucei MetRS inhibitors, primary screen, biochemical, luminescence. methionyl-tRNA synthetase (Trypanosoma brucei brucei). purified T. brucei MetRS, ATP depletion, Kinase-Glo luminescence. inhibition, % at 11.9 µM. 360,000 tested, 0.4% active. AID 624268, 2012;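 active = inhibition above a per-plate cutoff of the control wells' mean inhibition plus 3 SD, cut at about 5.5% in these data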;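 also: 0% = DMSO wells median and 100% = median of wells with control inhibitor compound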
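Dosing: 11.9 µM compound single dose, 0.9% DMSO; Assay system: purified T. brucei MetRS enzyme; Measured by: Kinase-Glo luciferase luminescence reporting remaining unconsumed ATP; Schedule: 15 min plus 2 h at 25 °C.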
PLC-gamma1 inh – PLC-gamma1 enzyme inhibitors, primary screen, biochemical, fluorescence, purified enzyme; fluorogenic substrate; 1-phosphatidylinositol 4,5-bisphosphate phosphodiesterase gamma-1 (Homo sapiens), P19174; 370,000 tested, 0.84% active; AID 720700, 2013; inhibition, % at 12.2 µM; in the data active = inhibition above about 9.5%
hGIII sPLA2 conf – human group III sPLA2 inhibitors, confirmation, biochemical, QFRET, triplicate. shares compounds with HGIII-sPLA2 inh. recombinant hGIII-sPLA2, BODIPY PC-A2 QFRET fluorescence. inhibition, % at 12.2 µM. 2,000 tested, 34% active;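 active = mean inhibition across triplicates above the hit cutoff set in the earlier primary screen, cut at about 19% in these data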;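 also: 0% = enzyme with DMSO and 100% = DMSO wells lacking enzyme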
535nm interf – 535nm fluorescence optical interference, confirmation, artefact control for HGIII-sPLA2 inhibitor project, biochemical, QFRET; BODIPY FL product fluorescence interference; shares compounds with HGIII-sPLA2 inh; inhibition, % at 12.2 µM; 2,000 tested, 8.5% active; AID 743282, 2014;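 active = average inhibition above the solvent-only control mean plus 3 SD, cut at about 6% in these data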;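 also: 0% = DMSO with substrate plus product and 100% = DMSO with substrate alone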
535nm interf DR – 535nm fluorescence optical interference, dose response, artefact control for HGIII-sPLA2 inhibitor project, biochemical, QFRET; IC50, µM; shares compounds with HGIII-sPLA2 inh; 240 tested, under 10 active; AID 743455, 2014; BODIPY FL product fluorescence interference, cell-free;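 active = IC50 at or below 10 µM; inactive = IC50 above 10 µM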
* marks the source's active call; other numbers are inactive results; i = inactive; . = not tested or not shown. The list is not random: actives were taken first. Their share in the collection is about 1.9%.

SMILES | PLC-beta3 inh | HGIII-sPLA2 inh | DAGLB inh | TbMetRS inhib | PLC-gamma1 inh | hGIII sPLA2 conf | 535nm interf | others
CCCCNC(=O)C[C@@H]1C(=O)N(CCc2ccc(Cl)cc2)/C2=C/CCCCC[C@@]21C(=O)OCC | 4.6 | -13.0 | . | . | 0.8 | . | .
COc1ccc(C(=O)CSc2nnc(-c3cccnc3)n2-c2ccc(C)cc2)cc1 | 1.1 | -28.8 | . | . | -0.7 | . | .
COC[C@H]1CCCN1c1ccc2c(c1)OCCCN(C1CC1)S2(=O)=O | 0.5 | -1.3 | . | . | -1.1 | . | .
CCCCNC(=S)NNC(=O)c1nn(C)cc1Cl | -6.2 | 23.3* | 1.5 | 0.1 | 2.5 | 27.4* | -1.3
CCN(CC(=O)NC(C)(C)C)C(=O)CCl | -1.8 | 19.8* | 2.2 | -0.8 | 5.3 | 1.6 | -1.5
CCC(=O)Nc1c(C)nn(-c2ccc(C)c(C)c2)c1C | 2.0 | 2.5 | -1.9 | -1.2 | 2.6 | . | .
CCCCc1ccc(NC(=S)N2CCCC2)cc1 | -2.5 | 20.3* | -1.4 | -0.2 | -2.3 | 10.4 | -8.6
O=C(O)CC1(CC(=O)NCc2cc(F)cc3c2OCOC3)CCCCC1 | -8.3 | 19.5* | -2.8 | 0.0 | 2.8 | 0.0 | -2.0
Cn1c(NC(=O)c2ccccc2)nc(Cc2ccccc2)c1Cc1ccccc1 | -4.2 | -0.4 | . | . | 4.4 | . | .
O=[N+]([O-])c1cc(/C=N/NC(=S)Nc2ccccc2Cl)ccc1Cl | -0.9 | 3.8 | -7.0 | -0.2 | 5.3 | . | .
CC(C)(C)NC(=S)N1CCC2CC1c1cc(-c3ccc4c(c3)OCO4)ccc12 (stereo not given) | -0.1 | 21.8* | . | -0.9 | -1.7 | 4.9 | -18.2
CCCCSc1nnc(-c2ccc(C)cc2)c2ccccc12 | 0.3 | 24.3* | -14.0 | 0.1 | 1.4 | -0.7 | -11.3
COc1ccc(C(=O)C2(C(=O)NCc3ccccc3)CC(c3ccccn3)=NO2)cc1 (stereo not given) | 1.2 | 4.0 | . | . | 0.2 | . | .
COc1ccc(NC(=O)N2CCCC2C(=O)Nc2ccccc2F)cc1 (stereo not given) | -8.0 | 3.5 | -1.9 | -0.9 | -0.3 | . | .
O=C(Nc1ccc(F)cc1)OC1CC2CC1[C@H]1CCCCN1[C@H]2Cc1ccccc1 (stereo not given in full) | 0.9 | -5.7 | . | . | -0.7 | . | .
O=S(=O)(NNc1ncc(C(F)(F)F)cc1Cl)c1ccc(F)cc1F | 0.8 | 27.2* | 2.3 | -0.1 | 4.5 | 29.8* | 29.1*
Cc1ccc(NC(=S)NNC(=O)CSc2nc3sc4c(c3c(=O)n2-c2ccccc2)CCCC4)cc1 | 1.6 | -0.8 | . | . | 3.6 | . | .
CCCCNC(=S)NNC(=O)c1cccnc1 | 0.5 | 8.0 | -3.4 | -0.3 | -0.7 | . | .
C[C@H](CO)N1C[C@H](C)[C@@H](CN(C)S(=O)(=O)c2cn(C)cn2)Oc2ccc(NC(=O)C3CC3)cc2C1=O | 0.6 | 1.9 | -2.1 | -0.1 | -4.5 | . | .
O=[N+]([O-])c1ccccc1/C=N/n1c(C2CCCCC2)n[nH]c1=S | -4.2 | 19.6* | -3.8 | 0.2 | 9.3 | 27.9* | 4.5 | 535nm interf DR=>122
NC(c1csc(Nc2ncccn2)n1)C1CCCCC1 (stereo not given) | -0.3 | 22.9* | . | 0.0 | -0.2 | 3.0 | -13.0
C[C@@H]1CCCCO[C@H](CN(C)C(=O)C2CCCCC2)[C@@H](C)CN([C@H](C)CO)C(=O)c2cc(NS(=O)(=O)c3cccs3)ccc2O1 | 1.3 | -7.1 | . | . | -2.4 | . | .
S=c1[nH]nc2ccc3ccccc3n12 | -402.9 | 25.8* | . | -0.6 | -295.1 | 23.1* | -0.5
CCOC(=O)C(=NC(C)CC)NNc1cccc(C(F)(F)F)c1 (stereo not given) | -36.8 | 23.7* | -7.3 | 0.0 | -26.4 | 34.8* | 1.2 | 535nm interf DR=>122
CCn1c(C)nc2cc(C(=O)NNC(=S)Nc3ccc(C)cc3)ccc21 | -20.4 | 19.9* | -1.2 | 0.0 | -4.0 | 27.4* | 0.5
SMILES | PLC-beta3 inh | HGIII-sPLA2 inh | DAGLB inh | TbMetRS inhib | PLC-gamma1 inh | hGIII sPLA2 conf | 535nm interf | others
O=[N+]([O-])c1ccc(Cl)cc1N/N=C/c1ccncc1 | -5.5 | 19.6* | 1.5 | -2.4 | 1.2 | 9.2 | 0.6
CCC(C)NC(=O)c1ccc(NC(=O)C2=C(C)OCCS2)cc1 (stereo not given) | -1.7 | 20.6* | -0.5 | -0.4 | 7.3 | -0.9 | -7.2
O=C(O)c1cc(O)ccc1N=Nc1ccccc1 | -5.6 | 20.4* | 2.1 | -0.3 | 5.3 | -2.2 | -3.8
C/C(=N/NC(=O)c1ccc2c(c1)OCCO2)c1ccc([N+](=O)[O-])cc1 | 3.4 | 23.4* | -1.2 | -0.6 | 6.0 | -3.1 | -8.4
COc1ccc2c(c1)c[n+](C)c1c3cc(OC)c(OC)cc3ccc21 | -26.3 | 27.4* | . | -0.2 | -19.9 | 36.2* | -26.3 | 535nm interf DR=>122
COc1ccc2c(=O)cc(-c3cccnc3)oc2c1OC | -10.7 | 19.8* | -3.0 | -0.8 | -3.7 | -1.2 | -6.4
CCOC(=O)N[C@H](C(=O)N1CCC[C@H]1C(=O)NC1CCCC1)C1CCCCC1 | 0.2 | 5.9 | . | . | -0.6 | . | .
O=S1(=O)CC2c3ccccc3CCN2CN1Cc1ccc(F)cc1 (stereo not given) | 4.1 | 3.0 | . | . | 4.4 | . | .
O=C1c2ccccc2C(=O)c2c(NCCCN(CCO)CCO)cccc21 | -0.5 | 19.8* | . | -1.4 | 3.4 | 31.3* | -7.3 | 535nm interf DR=>122
COc1ccc(NC(=S)NNC(=O)c2nnn(-c3ccccc3)c2C)cc1 | 2.5 | 34.9* | 1.3 | 0.0 | 4.3 | 42.4* | -1.1 | 535nm interf DR=>122
CC(C)Cn1c(/C=C/c2ccccc2)nc2ccccc21 | i | -8.4 | -7.0 | -0.6 | -440.3 | . | .
c1ccc2c(c1)c1c3n2CCNC3CCC1 (stereo not given) | -27.8 | 25.9* | 0.7 | -0.2 | -20.5 | 29.9* | 0.0 | 535nm interf DR=>122
COCc1cc(N2CCNC[C@H]2C)ccc1N1C[C@@H](C)O[C@@H](C)C1 | 0.4 | -3.3 | . | . | -0.8 | . | .
CC(C)(CCC(=S)N1CCOCC1)C1CCCCC1 | -0.9 | 19.4* | -6.0 | -0.3 | 4.7 | 18.5 | -7.1
COC(=O)c1cccc(/C=N/NC(N)=S)c1O | -364.0 | 21.2* | -4.8 | 1.1 | -256.2 | 20.1* | -1.2
O=C(O)CSc1nnc2c(n1)[nH]c1ccccc12 | -3.5 | 9.5 | -0.6 | 1.2 | -0.1 | . | .
COCCCNC(=O)CN1C(=O)CSc2ncccc21 | -0.8 | 19.2* | -2.1 | -0.3 | 1.8 | 1.4 | -5.9
CCOC(=O)C1CCCN(C(=O)c2cc3ncc(Br)cn3n2)C1 (stereo not given) | -4.1 | 21.4* | 0.6 | 0.1 | -7.1 | 0.2 | -9.2
Cc1ccc(NC(=S)NNC(=O)c2nn(C)c(C)c2Cl)cc1 | 0.0 | 38.1* | 5.7 | -1.9 | -0.1 | 48.1* | 0.5 | 535nm interf DR=>122
CCC[C@H]1[C@@H](NC(=O)c2ccc(Cl)cc2)CC[C@@]23CCCN2C(=O)CCC[C@@H]13 | -0.1 | 1.3 | . | . | -1.8 | . | .
CN(C)[C@@H]1CCN(c2ccc3c(c2)OCCCN(C2CC2)S3(=O)=O)C1 | 0.0 | -0.9 | . | . | -2.4 | . | .
